Source: ChEMBL document CHEMBL5576109, “Hydantoin derivative dimers as broad-spectrum antimicrobial agents against ESKAPE pathogens with enhanced killing rate and stability” (RSC Med Chem, 2024)
Converted amounts (≈) assume the structure as drawn. The source made the active and inactive calls. No cut-off for these calls is given here.

How the values were obtained:
Staphylococcus aureus [1] = test: Induction of inner membrane permeabilization in Staphylococcus aureus ATCC 29213 assessed as increase in fluorescence intensity incubated for 1 hr by propidium iodide staining based TECAN SPARK microplate reader analysis; format: functional, organism-based
How it was run: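 Overnight 37 °C cultures resuspended in PBS and diluted to OD600 0.1. Propidium iodide added (5 µM final) for 30 min. Treated with a range of compound concentrations for 1 h in the dark; fluorescence read at Ex 535 / Em 615 nm.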

Escherichia coli [2] = test: Induction of ROS generation in Escherichia coli ATCC 25922 assessed as increase in fluorescence intensity incubated for 30 mins by DCFH-DA staining based analysis; format: functional, organism-based
How it was run: (§1)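 Overnight 37 °C cultures washed three times and resuspended in PBS, diluted to OD600 0.1, and mixed with DCFH-DA (5 µM). Treated with a range of compound concentrations for 30 min at 37 °C in the dark. Fluorescence read at Ex 488 / Em 530 nm.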

Staphylococcus aureus [3] = test: Induction of ROS generation in Staphylococcus aureus ATCC 29213 assessed as increase in fluorescence intensity incubated for 30 mins by DCFH-DA staining based analysis; format: functional, organism-based; how it was run: as §1
Escherichia coli [4] = test: Induction of outer membrane permeabilization in Escherichia coli ATCC 25922 assessed as increase in fluorescence intensity at 1 to 4 times of MIC incubated for 1 hr by NPN staining based TECAN SPARK microplate reader analysis; format: functional, organism-based
How it was run: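 Overnight E. coli resuspended in PBS and diluted to OD600 0.1. NPN added (10 µM final) for 30 min. Treated with a range of compound concentrations for 1 h in the dark; fluorescence read at Ex 350 / Em 420 nm.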

Escherichia coli [5] = test: Induction of morphological changes in Escherichia coli ATCC 25922 assessed as cell collapse at 8 time of MIC for 6 hrs by scanning electron microscopy; format: functional, organism-based
How it was run: (§2)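 Mid-log cells exposed to compound for 6 h at 37 °C alongside untreated controls. Cells pelleted (3000 rpm, 15 min), washed four times in PBS, and fixed with 2.5% glutaraldehyde. Dehydrated through graded ethanol, critical-point dried and gold-coated, then imaged by SEM.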

Escherichia coli [6] = test: Induction of morphological changes in Escherichia coli ATCC 25922 assessed as cell shrinkage at 8 time of MIC for 6 hrs by scanning electron microscopy; format: functional, organism-based; how it was run: as §2
Staphylococcus aureus [7] = test: Bactericidal activity against Staphylococcus aureus ATCC 29213 assessed as inhibition of bacterial growth at 1 to 4 times of MIC measured within 1 hr mins by time-kill kinetics assay relative to control; format: functional
How it was run: (§3)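 Bacteria grown at 37 °C to mid-log phase and diluted to 1 × 10^6 CFU/mL. […] Mixtures diluted 10^2–10^4-fold and plated on TSB agar; colonies counted after 20 h at 37 °C.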

Escherichia coli [8] = test: Antibacterial activity against Escherichia coli ATCC 25922 assessed as inhibition of bacterial growth by measuring fold increase in MIC measured after 16 to 18 hrs in presence of KCl by TECAN SPARK microplate reader analysis; format: functional; details: time 16-18 hrs
How it was run: (§4)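 Salt/serum stability. Exponential-phase bacteria incubated 16–18 h with compound in medium supplemented with 10 mM NaCl, 10 mM KCl, 10 mM MgCl2, 10% DMEM or 10% FBS. Stability judged from the change in MIC.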

Staphylococcus aureus [9] = test: Drug resistance, ratio of MIC for Staphylococcus aureus ATCC 29213 after 25 passages to MIC for Staphylococcus aureus ATCC 29213 after initial exposure; format: functional; details: time 16 hrs
How it was run: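 Serial passage resistance selection: after each broth MIC determination, bacteria from the 1/2 MIC well were withdrawn and diluted to 1 × 10^6 CFU/mL for the next MIC measurement. Repeated for 25 passages; MIC after passage 25 compared with the initial MIC.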

Escherichia coli [10] = test: Antibacterial activity against Escherichia coli ATCC 25922 assessed as inhibition of bacterial growth by measuring fold increase in MIC measured after 16 to 18 hrs in presence of NaCl by TECAN SPARK microplate reader analysis; format: functional; details: time 16-18 hrs; how it was run: as §4
Staphylococcus aureus [11] = test: Antibacterial activity against Staphylococcus aureus ATCC 29213 assessed as inhibition of bacterial growth by measuring fold increase in MIC compound preincubated at 80 degree C for 1 hr followed by bacterial culture addition and measured after 16 to 18 hrs by TECAN SPARK microplate reader analysis; format: functional; details: time 16-18 hrs
Escherichia coli [12] = test: Antibacterial activity against Escherichia coli ATCC 25922 assessed as inhibition of bacterial growth by measuring fold increase in MIC compound preincubated at 40 degree C for 1 hr followed by bacterial culture addition and measured after 16 to 18 hrs by TECAN SPARK microplate reader analysis; format: functional; details: time 16-18 hrs
Escherichia coli [13] = test: Antibacterial activity against Escherichia coli ATCC 25922 assessed as reduction bacterial growth after 16 hrs by TECAN SPARK microplate reader analysis; format: functional
How it was run: (§5)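 Single colony grown overnight in 4 mL TSB at 37 °C, diluted 100-fold and grown to mid-log phase. Compounds 2-fold serially diluted in TSB and mixed 1:1 with bacteria in TSB (1 × 10^6 CFU/mL). Incubated 16 h at 37 °C, then A600 read. MIC taken as the lowest concentration giving complete growth inhibition.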

Escherichia coli [14] = test: Induction of cytoplasmic membrane depolarization in Escherichia coli ATCC 25922 assessed as increase in fluorescence intensity by DiSC3(5) staining based analysis; format: functional, organism-based
How it was run: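 Mid-log cells washed in 5 mM HEPES/5 mM glucose and resuspended at 10^6 CFU/mL in glucose/HEPES/100 mM KCl (1:1:1). DiSC3(5) added and fluorescence (Ex 622 / Em 670 nm) followed for 30 min at 37 °C until minimal. Compound then added and the fluorescence rise recorded.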

Escherichia coli [15] = test: Induction of membrane disruption in Escherichia coli ATCC 25922 assessed as increase in red fluorescence at 8 times of MIC for 6 hrs by Hoechst 33342 and propidium iodide staining based confocal microscopic analysis; format: functional, organism-based
Escherichia coli [16] = test: Antibacterial activity against Escherichia coli ATCC 25922 assessed as inhibition of bacterial growth by measuring fold increase in MIC measured after 16 to 18 hrs in presence of 10% DMEM by TECAN SPARK microplate reader analysis; format: functional; details: time 16-18 hrs; how it was run: as §4
Escherichia coli [17] = test: Bactericidal activity against Escherichia coli ATCC 25922 assessed as inhibition of bacterial growth at 1 to 4 times of MIC measured within 1 hr mins by time-kill kinetics assay relative to control; format: functional; how it was run: as §3
Klebsiella pneumoniae = test: Antibacterial activity against Klebsiella pneumoniae ATCC 10031 assessed as reduction bacterial growth after 16 hrs by TECAN SPARK microplate reader analysis; format: functional; how it was run: as §5
Bacillus subtilis = test: Antibacterial activity against Bacillus subtilis ATCC 6633 assessed as reduction bacterial growth after 16 hrs by TECAN SPARK microplate reader analysis; format: functional; how it was run: as §5
Staphylococcus aureus [18] = test: Induction of morphological changes in Staphylococcus aureus ATCC 29213 assessed as cell wrinkled at 8 time of MIC for 6 hrs by scanning electron microscopy; format: functional, organism-based; how it was run: as §2
Escherichia coli [19] = test: Antibacterial activity against Escherichia coli ATCC 25922 assessed as inhibition of bacterial growth by measuring fold increase in MIC compound preincubated at 80 degree C for 1 hr followed by bacterial culture addition and measured after 16 to 18 hrs by TECAN SPARK microplate reader analysis; format: functional; details: time 16-18 hrs
Escherichia coli [20] = test: Induction of morphological changes in Escherichia coli ATCC 25922 assessed as cell wrinkled at 8 time of MIC for 6 hrs by scanning electron microscopy; format: functional, organism-based; how it was run: as §2

Q: With `CCCCCCN1C(=O)[C@H](CCCCNC(=N)N)N(Cc2ccc(-c3ccc(CN4C(=O)N(CCCCCC)C(=O)[C@@H]4CCCCNC(=N)N)cc3)cc2)C1=O` as the molecule, how does the Activity (Staphylococcus aureus [1]) read?
A: Dose-Dependent Effect

Q: What about the Activity (Escherichia coli [2]) of the same molecule?
A: Dose-Dependent Effect

Q: And the Activity (Staphylococcus aureus [3])?
A: Dose-Dependent Effect

Q: What about the Activity (Escherichia coli [4]) of the same molecule?
A: Active

Q: And the Activity (Escherichia coli [5])?
A: Active

Q: And the Activity (Escherichia coli [6])?
A: Active

Q: What about the “inhibition (INH)” value (Staphylococcus aureus [7]) of the same molecule?
A: 100%

Q: What about the “fold change (FC)” value (Escherichia coli [8]) of the same molecule?
A: 1

Q: What about the Ratio (Staphylococcus aureus [9]) of the same molecule?
A: <=4

Q: And the “fold change (FC)” value (Escherichia coli [10])?
A: 1

Q: What about the “fold change (FC)” value (Staphylococcus aureus [11]) of the same molecule?
A: 1

Q: What about the “fold change (FC)” value (Escherichia coli [12]) of the same molecule?
A: 1

Q: What about the MIC (Escherichia coli [13]) of the same molecule?
A: 3.91 µg/mL (≈ 5.06 µM)

Q: And the Activity (Escherichia coli [14])?
A: Dose-Dependent Effect

Q: What about the Activity (Escherichia coli [15]) of the same molecule?
A: Active

Q: What about the “fold change (FC)” value (Escherichia coli [16]) of the same molecule?
A: 1

Q: And the “inhibition (INH)” value (Escherichia coli [17])?
A: 100%

Q: And the MIC (Klebsiella pneumoniae)?
A: 7.81 µg/mL (≈ 10.1 µM)

Q: And the MIC (Bacillus subtilis)?
A: 1.95 µg/mL (≈ 2.52 µM)

Q: What about the Activity (Staphylococcus aureus [18]) of the same molecule?
A: Active

Q: What about the “fold change (FC)” value (Escherichia coli [19]) of the same molecule?
A: 1

Q: What about the Activity (Escherichia coli [20]) of the same molecule?
A: Active
